Hits are enriched below; roughly 1.8% of the tested compounds scored in any of these assays.
TDP2 absorb: TDP2 (human) inhibition, absorbance primary screen; O95551; AID 720702; inhibition, % at 12.8 µM; recombinant TDP2, T5PNP hydrolysis, p-nitrophenol absorbance 415 nm; actives 0.34% (n = 370,000);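 active = inhibition above the mean of all tested compounds plus 3 SD, set per campaign, cut at about 25% in these data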;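 also: 0% = DMSO with enzyme and 100% = buffer with substrate but no TDP2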
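System – recombinant human TDP2 · Amount – 120 nM TDP2 per well · Buffer or medium – Mg2+-containing Tris-HCl buffer, pH 7.5 · Reagent – T5PNP substrate, 5 mM · Dosing – 12.8 µM single point, 1% DMSO · Incubation – 2 h at 37 °C · Measured by – epi absorbance · Read-out basis – percent inhibition · Benchmarks – high control without enzyme, low control DMSO plus TDP2 · Repeats – singlicate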
LEDGF integ inh: blocks HIV-1 LEDGF/p75-dependent DNA integration; TR-FRET IN-LEDGF/p75 DNA integration, Eu/Cy5; inhibition, % at 3.7 µM; actives 0.64% (n = 370,000); AID 743269;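 active = inhibition above the screen-wide mean plus 3 SD, cut at about 13% in these data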;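 also: signal is the Cy5 over europium emission ratio at 671 and 618 nm; 0% = plate median of compound wells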
core dimer inh: blocks dimerization of HCV core protein. AID 1899. inhibition, % at 5 µM. TR-FRET GST/Flag-core106 dimerization, 1536-well. actives 0.33% (n = 300,000);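 active = inhibition above the mean of all tested compounds plus 3 SD, set per screening campaign, cut at about 45% in these data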
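Test system: GST/Flag-tagged HCV core106 proteins; Medium: KF-containing HEPES buffer, pH 7.45, DTT, CHAPS, BSA; Times: compound-protein-antibody incubation 4 h at 22.5 °C; Detection: TR-FRET 671 and 617 nm emission; Benchmarks: wells lacking GST-core106 and wells with excess unlabelled core106.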
MBD2 inh: blocks human MBD2 binding to methylated DNA. TR-FRET, MBD2 binding to methylated oligonucleotide. inhibition, % at 4.4 µM. actives 0.31% (n = 370,000). Q9UBB5; in the data active = inhibition above about 13%
UHRF1 MBD2 ctr: human UHRF1 methylated DNA binding inhibitors; Q96T88; UHRF1 binding to methylated oligo, TR-FRET; inhibition, % at 4.4 µM; actives 0.75% (n = 370,000); AID 687016; in the data active = inhibition above about 21%;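 also: UHRF1 SRA domain binding a hemimethylated CpG hairpin DNA probe; 0% = median of test compound wells and 100% = reference inhibitor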
Target sequence (Q96T88 whole entry, looked up, the tested form may be a part): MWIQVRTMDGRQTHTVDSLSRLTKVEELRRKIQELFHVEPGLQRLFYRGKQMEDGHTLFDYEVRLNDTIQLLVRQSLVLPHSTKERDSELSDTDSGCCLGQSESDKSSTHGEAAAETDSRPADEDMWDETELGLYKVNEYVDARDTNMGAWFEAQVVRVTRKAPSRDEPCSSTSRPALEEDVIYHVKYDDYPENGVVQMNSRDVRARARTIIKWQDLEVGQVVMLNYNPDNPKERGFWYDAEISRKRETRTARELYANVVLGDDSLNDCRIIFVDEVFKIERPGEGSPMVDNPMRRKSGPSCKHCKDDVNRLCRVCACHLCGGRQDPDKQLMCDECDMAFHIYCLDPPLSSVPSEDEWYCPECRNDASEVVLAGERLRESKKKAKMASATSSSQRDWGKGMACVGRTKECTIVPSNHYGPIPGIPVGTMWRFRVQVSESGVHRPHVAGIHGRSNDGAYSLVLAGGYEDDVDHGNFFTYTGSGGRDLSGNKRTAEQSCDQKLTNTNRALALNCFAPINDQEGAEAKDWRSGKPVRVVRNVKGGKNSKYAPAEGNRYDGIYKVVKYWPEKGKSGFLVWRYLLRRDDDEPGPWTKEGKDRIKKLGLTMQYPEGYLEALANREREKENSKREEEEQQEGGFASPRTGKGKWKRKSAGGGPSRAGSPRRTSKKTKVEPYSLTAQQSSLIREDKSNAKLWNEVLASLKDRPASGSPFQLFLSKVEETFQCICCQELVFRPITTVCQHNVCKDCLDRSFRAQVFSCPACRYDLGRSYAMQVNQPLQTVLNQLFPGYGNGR
The depositor's hits bear a star; nt = no result shown.

SMILES | TDP2 absorb | LEDGF integ inh | core dimer inh | MBD2 inh | UHRF1 MBD2 ctr
O=C(NCc1ccco1)c1nn2c(C(F)(F)F)cc(-c3cccs3)nc2c1Br | 0 | 1 | 54* | -3 | -4
Oc1cc(Br)ccc1C=Nc1ccc(N2CCCCC2)cc1 | 19 | 6 | 4 | -3 | -1
O=C(O)c1ccc(S(=O)(=O)/N=C2\C=C(Nc3ccccc3F)C(=O)c3ccccc32)cc1 | 89* | 60* | 15 | -11 | 7
COCCN(C(=O)CSc1ncn[nH]1)c1c(N)n(Cc2ccccc2)c(=O)[nH]c1=O | -12 | 5 | -1 | 4 | 27*
Cc1cc(NC(=O)CSc2nnc(-c3ccncc3)n2C)n(-c2ccccc2)n1 | 9 | 0 | -2 | 7 | 0
Cc1nnc(N2C(=O)C(=O)/C(=C(/O)c3ccc4c(c3)OCCO4)C2c2ccc([N+](=O)[O-])cc2)s1 (configuration not stated) | 14 | -2 | 48* | 0 | -1
CN1CCN(c2ccc3c(c2)Oc2ccccc2CN(Cc2cn(Cc4cccc(C(F)(F)F)c4)nn2)S3(=O)=O)CC1 | -3 | 1 | nt | 0 | -1
Cc1cccn2c(=O)c3cc(C#N)c(=NC(=O)c4ccco4)n(Cc4ccco4)c3nc12 | -9 | 3 | 27 | -6 | -3
COc1cc(C2C(C#N)=C(N)OC3=C2C(=O)CCC3)c([N+](=O)[O-])cc1OC (configuration not stated) | 6 | 13* | 5 | 3 | -4
CCC(C#Cc1ccccc1)N(C)C(N)=NC(=O)/C=C/c1ccccc1 (configuration not stated) | -9 | 7 | nt | 1 | -1
CCCCn1c(N)c(N(CCOC)C(=O)C2CCN(S(=O)(=O)c3ccc(Cl)cc3)CC2)c(=O)[nH]c1=O | 2 | 3 | 2 | 7 | 24*
COc1ccc(N=Cc2ccc(CNS(=O)(=O)c3ccc(Cl)cc3)o2)cc1 | -5 | -1 | 2 | -6 | -1
CCOC(=O)c1cccc(NC(=O)CN(C)S(=O)(=O)c2cc(OC)ccc2OC)c1 | -2 | -3 | nt | 1 | -1
CCOC(=O)C1=NOC(C(=O)NC2CCCC2)(C(=O)C2CC2)C1 (configuration not stated) | -5 | -4 | nt | -1 | 2
C=CCCC(=O)N1C[C@H]2CCN(C)[C@H]2C[C@H]1c1ccccc1Br | -3 | 0 | nt | -1 | 2
Cc1ccc(C)c2nc(N3CCCC3)c(C#N)cc12 | 4 | -1 | 10 | -4 | -3
Clc1ccc(CSc2nnc(-c3cccnc3)n2Cc2ccco2)c(Cl)c1 | 8 | 1 | 48* | 2 | 2
COc1cccc(C(=O)NN2CC(O)=C(c3nc(C)cs3)C2=N)c1 | 14 | -1 | -6 | -4 | -2
O=C1CCCC2=C1[C@@]1(O[C@H]3C=CC=CN23)C(=O)N(c2ccccc2)c2ccccc21 | -2 | 7 | nt | 1 | 0
CC(=O)Nc1cccc(C(=O)Nc2cccc3ncccc23)c1 | -7 | -1 | -5 | -5 | -2
Cc1cc(C)c2nc3sc(=Cc4ccc(-c5ccccc5C(=O)O)o4)c(=O)n3c2c1 | -1 | 9 | nt | 7 | 24*
Cc1c(N2C(=O)c3ccc4c5c(ccc(c35)C2=O)CC4)c(=O)n(-c2ccccc2)n1C | nt | nt | 82* | nt | nt
O=c1c2ccccc2oc2ccccc12 | -2 | 2 | nt | -2 | -2
Cc1cccc(NC(=O)COc2ccc3oc4c(c3c2)CCCC4)n1 | 4 | 1 | 0 | 1 | 73*
C=CCNC(=O)C1CC(=O)N(c2ccc(OCc3ccccc3Cl)cc2)C1 (configuration not stated) | -7 | 3 | -9 | -2 | 1
SMILES | TDP2 absorb | LEDGF integ inh | core dimer inh | MBD2 inh | UHRF1 MBD2 ctr
COc1cc(O)c(CCC(=O)c2ccc(OC)c(OC)c2)c(OC)c1 | -19 | -3 | -12 | 2 | 63*
CC(C)OCCCNC(=S)NNC(=O)C(c1ccccc1)c1ccccc1 | 1 | -3 | -1 | 2 | 22*
C[C@@H]1CN([C@H](C)CO)S(=O)(=O)c2ccc(Br)cc2O[C@H]1CN(C)C(=O)Nc1ccccc1 | -3 | -2 | nt | 3 | 21*
COc1ccccc1Nc1ccc(C(=O)NC2CCCCC2)cn1 | -10 | -2 | -5 | -2 | 27*
O=C(c1ccc(C(F)(F)F)cc1)N1CCC(=O)N(C(COCc2ccccc2)Cc2ccccc2)CC1 (configuration not stated) | -14 | -2 | 4 | -4 | 40*
COCOCCn1cc(CN2CCS(=O)(=O)N(Cc3ccc(-c4ccncc4)cc3)C(C(C)C)C2=O)nn1 (configuration not stated) | 2 | -1 | nt | -1 | -1
Nc1ncnc2nc(SCc3ccccc3)[nH]c12 | -4 | 1 | 0 | 7 | 2
C#CCNC(=O)C[C@H]1C[C@@]2(C(=O)OC)C(=C[C@H](COCc3ccccc3)O[C@@H]2C)N(Cc2ccc3c(c2)OCO3)C1=O | -3 | 0 | nt | 3 | -1
O=C(Nc1ccc(S(=O)(=O)Nc2nccs2)cc1)c1nn(-c2ccccc2)ccc1=O | 3 | 4 | 63* | 0 | 1
Cc1nc2ccccc2n1CCc1nc2c3ccccc3nc(=S)n2[nH]1 | -1 | -3 | -3 | -1 | 22*
Clc1cc(Cl)cc(CNC2CCC23CCCCC3)c1 (configuration not stated) | 4 | -1 | nt | -4 | 0
O=C(/C=C/c1ccco1)NC(=S)Nc1cccc(-c2nc3ccccc3s2)c1 | 6 | 4 | 52* | -2 | -1
CN(CCO)c1cccc2c1S(=O)(=O)N(Cc1cn(Cc3ccccc3C(F)(F)F)nn1)Cc1ccccc1O2 | 10 | 0 | nt | -2 | 2
Cc1ccc(Cl)cc1N1CCN(C(=O)CCS(=O)(=O)c2ccc3c(c2)NC(=O)CO3)CC1 | -21 | 2 | 4 | -1 | 23*
COc1cccc2cc(-c3nc(-c4cccs4)cs3)c(=O)oc12 | 5 | 3 | 51* | 0 | 0
COc1ccc(N2CCN(C(=O)c3oc4ccccc4c3NC(=O)Cc3cccc(OC)c3)CC2)cc1 | 4 | 4 | 5 | 4 | 24*
O=C(COc1ccc(Br)cc1)NNC(=O)c1cc(S(=O)(=O)N2CCOCC2)ccc1Cl | -1 | 35* | nt | -3 | -2
CCOC(=O)[C@]12CCCCC/C=C\1N(Cc1ccc(OC)cc1)C(=O)[C@H]2CC(=O)NCc1cccc(C(F)(F)F)c1 | -14 | -2 | nt | -5 | -1
Cc1ccc(C(=O)NCCN(C)C)c(C)c1 | -6 | -3 | -6 | 7 | 4
Cc1cccc(S(=O)(=O)c2c(N)n(Cc3ccco3)c3nc4ccccc4nc23)c1 | -10 | 1 | 17 | -2 | -6
Cc1nnc(C)n1N=Cc1ccc(Cl)c([N+](=O)[O-])c1 | 6 | -1 | nt | -1 | 1
Cc1cc([N+](=O)[O-])cc2c1NC(c1ccccn1)C1CC=CC21 (configuration not stated) | 7 | 3 | 49* | 0 | -1
O=C(CCS(=O)(=O)c1ccc(Br)cc1)NCCc1ccccc1 | 10 | -2 | 2 | 3 | 5

From PubChem BioAssay
